One block for each compound: values may come before it. Activity calls are given as the source filed them.
Experiments:
[1] = Cytotoxicity against mock-infected CEM-SS cells; type: cell-based; details: human
Outline: (§1)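 Mock-infected CEM-SS or MT-4 cells; CC50 defined as 50% cytotoxic concentration; means of at least two separate experiments.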

[2] = target: Human immunodeficiency virus type 1 reverse transcriptase (Human immunodeficiency virus 1, UniProt Q72547); test: Inhibition of HIV1 recombinant reverse transcriptase
[3] = Cytotoxicity against mock-infected MT4 cells; type: cell-based; details: human; outline: as §1
[4] = system: Human immunodeficiency virus 1; test: Antiviral activity against HIV1 3B in MT4 cells by MTT assay; type: functional, organism-based; details: for EC50: Human immunodeficiency virus 1, 3B
Outline: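 Cytoprotection read-out by MTT in MT-4 cells infected with HIV-1 strain IIIB; EC50 taken as the concentration giving 50% inhibition of viral cytopathicity; means of at least two separate experiments.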

[5] = system: Human immunodeficiency virus 1; test: Antiviral activity against HIV1 RF in CEM-SS cells by XTT assay; type: functional, organism-based; details: for EC50: Human immunodeficiency virus 1, RF
Outline: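 HIV-1 RF infection of CEM-SS cells, with protection scored by XTT cytoprotection assay; EC50 defined as 50% effective concentration for inhibiting cytopathicity; means of at least two separate experiments.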

[6] = system: Human immunodeficiency virus 2; test: Antiviral activity against HIV2 ROD in MT4 cells by MTT assay; type: functional, organism-based
Outline: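 HIV-2 strain ROD infection of MT-4 cells; MTT cytoprotection read-out; EC50 is the 50% effective concentration against virus-induced cytopathicity; mean values from at least two separate experiments.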

[7] = Metabolic stability in rat plasma; type: ADME, cell-free
Outline: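 Hydrolytic stability in rat plasma in vitro, with 1,1-diphenylethylene or benzophenone as internal standard; samples followed by HPLC; half-life reported in minutes as mean ± SD of at least two separate experiments.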

SMILES: CONC(=O)c1cc(/C(=C\CCCC(=O)OC(C)(C)C)c2cc(C)c3oc(=O)n(C)c3c2)cc(C)c1OC
CC50 [1]: 5.2 µM
IC50 [2]: > 100 µM
CC50 [3]: 16.8 µM
Activity [4]: inactive
Activity [5]: inactive
Activity [6]: inactive

SMILES: CO/N=C(\F)c1cc(/C(=C\CCCc2nc(C)no2)c2cc(C)c3oc(=O)n(C)c3c2)cc(C)c1OC
CC50 [1]: 2.9 µM
IC50 [2]: 0.67 µM
half-life [7]: 60.7 h
CC50 [3]: 12.4 µM
EC50 [4]: 0.24 µM
EC50 [5]: 0.7 µM
Activity [6]: inactive

SMILES: CO/N=C(\Cl)CCC/C=C(\c1cc(C)c(OC)c(/C(Cl)=N/OC)c1)c1cc(C)c2oc(=O)n(C)c2c1
CC50 [1]: 1.3 µM
IC50 [2]: 0.6 µM
half-life [7]: 82.8 h
CC50 [3]: 3.9 µM
Activity [5]: inactive
Activity [6]: inactive

SMILES: COC(=O)CCCC=C(c1cc(C)c(OC)c(C(=O)OC)c1)c1cc(C)c(OC)c(C(=O)OC)c1
CC50 [1]: 6 µM
IC50 [2]: 1 µM
half-life [7]: 0.0127 h
CC50 [3]: 6.1 µM
EC50 [5]: 0.25 µM
Activity [6]: inactive

Now from value to compound, other results behind:

IC50 [2]: > 100 µM
SMILES: CONC(=O)CCC/C=C(\c1cc(C)c(OC)c(C(=O)NOC)c1)c1cc(C)c2oc(=O)n(C)c2c1
CC50 [1]: 5.4 µM
CC50 [3]: 18.4 µM
Activity [4]: inactive
Activity [5]: inactive
Activity [6]: inactive

IC50 [2]: 0.55 µM
half-life [7]: 0.153 h
SMILES: CO/N=C(\F)c1cc(/C(=C\CCCC(=O)OC)c2cc(C)c3oc(=O)n(C)c3c2)cc(C)c1OC
CC50 [1]: 3.9 µM
CC50 [3]: 21 µM
EC50 [4]: 0.29 µM
EC50 [5]: 0.5 µM
Activity [6]: inactive

IC50 [2]: 0.85 µM
half-life [7]: 2.6 h
SMILES: CO/N=C(\Br)CCC/C=C(\c1cc(C)c(OC)c(/C(Br)=N/OC)c1)c1cc(C)c2oc(=O)n(C)c2c1
CC50 [1]: 2.1 µM
CC50 [3]: 13.3 µM
EC50 [4]: 6.3 µM
Activity [5]: inactive
Activity [6]: inactive

IC50 [2]: 0.02 µM
half-life [7]: 0.0217 h
SMILES: COC(=O)CCC/C=C(\c1cc(C)c(OC)c(C(=O)OC)c1)c1cc(C)c2oc(=O)n(C)c2c1
CC50 [1]: 5.1 µM
CC50 [3]: 16.9 µM
EC50 [5]: 0.02 µM
Activity [6]: inactive

Source: ChEMBL document CHEMBL1145441, “Synthesis and anti-HIV activity of new metabolically stable alkenyldiarylmethane non-nucleoside reverse transcriptase inhibitors incorporating N-methoxy imidoyl halide and 1,2,4-oxadiazole systems” (J Med Chem, 2007)
